Key:
[1] = tested on: T47D; assay: Cytotoxicity against human T47D cells assessed as growth inhibition at 0.32 mM after 48 hrs by spectrophotometer using BrdU labeling; type: functional; settings: read-out: GI
How it was run: (§1)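 Human breast carcinoma T47D cells were plated at 10⁴ cells per mL on microtiter plates. Each compound was added at three doses, given as mM equivalents of three mass concentrations. Plates were incubated for 24, 48 or 72 h. The read-out was percent growth inhibition (GI).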

[2] = tested on: T47D; assay: Cytotoxicity against human T47D cells assessed as growth inhibition at 0.03 mM after 24 hrs by spectrophotometer using BrdU labeling; type: functional; settings: read-out: GI
[3] = Cytotoxicity against human HSF cells assessed as growth inhibition at 0.32 mM after 72 hrs by spectrophotometer using BrdU labeling; type: cell-based; settings: read-out: GI
[4] = tested on: A549; assay: Cytotoxicity against human A549 cells assessed as growth inhibition at 0.03 mM after 72 hrs by spectrophotometer using BrdU labeling; type: functional; settings: A549, 72 h, read-out: GI
[5] = Cytotoxicity against human HSF cells assessed as growth inhibition at 0.32 mM after 24 hrs by spectrophotometer using BrdU labeling; type: cell-based; settings: read-out: GI
[6] = tested on: A549; assay: Cytotoxicity against human A549 cells assessed as growth inhibition at 0.03 mM after 24 hrs by spectrophotometer using BrdU labeling; type: functional; settings: A549, 24 h, read-out: GI
[7] = tested on: A549; assay: Cytotoxicity against human A549 cells assessed as growth inhibition at 0.16 mM after 48 hrs by spectrophotometer using BrdU labeling; type: functional; settings: A549, 48 h, read-out: GI
[8] = Cytotoxicity against human HSF cells assessed as growth inhibition at 0.03 mM after 48 hrs by spectrophotometer using BrdU labeling; type: cell-based; settings: read-out: GI
[9] = tested on: A549; assay: Cytotoxicity against human A549 cells assessed as growth inhibition at 0.03 mM after 48 hrs by spectrophotometer using BrdU labeling; type: functional; settings: A549, 48 h, read-out: GI
[10] = tested on: T47D; assay: Cytotoxicity against human T47D cells assessed as growth inhibition at 0.03 mM after 72 hrs by spectrophotometer using BrdU labeling; type: functional; settings: read-out: GI
[11] = Cytotoxicity against human HSF cells assessed as growth inhibition at 0.16 mM after 48 hrs by spectrophotometer using BrdU labeling; type: cell-based; settings: read-out: GI
[12] = tested on: A549; assay: Cytotoxicity against human A549 cells assessed as growth inhibition at 0.32 mM after 72 hrs by spectrophotometer using BrdU labeling; type: functional; settings: A549, 72 h, read-out: GI
[13] = Cytotoxicity against human HSF cells assessed as growth inhibition at 0.03 mM after 24 hrs by spectrophotometer using BrdU labeling; type: cell-based; settings: read-out: GI
[14] = tested on: T47D; assay: Cytotoxicity against human T47D cells assessed as growth inhibition at 0.16 mM after 72 hrs by spectrophotometer using BrdU labeling; type: functional; settings: read-out: GI; how it was run: as §1
[15] = tested on: A549; assay: Cytotoxicity against human A549 cells assessed as growth inhibition at 0.32 mM after 24 hrs by spectrophotometer using BrdU labeling; type: functional; settings: A549, 24 h, read-out: GI
[16] = tested on: T47D; assay: Cytotoxicity against human T47D cells assessed as growth inhibition at 0.32 mM after 72 hrs by spectrophotometer using BrdU labeling; type: functional; settings: read-out: GI; how it was run: as §1
[17] = tested on: A549; assay: Cytotoxicity against human A549 cells assessed as growth inhibition at 0.32 mM after 48 hrs by spectrophotometer using BrdU labeling; type: functional; settings: A549, 48 h, read-out: GI
[18] = Cytotoxicity against human HSF cells assessed as growth inhibition at 0.16 mM after 72 hrs by spectrophotometer using BrdU labeling; type: cell-based; settings: read-out: GI
[19] = tested on: T47D; assay: Cytotoxicity against human T47D cells assessed as growth inhibition at 0.16 mM after 24 hrs by spectrophotometer using BrdU labeling; type: functional; settings: read-out: GI
[20] = tested on: T47D; assay: Cytotoxicity against human T47D cells assessed as growth inhibition at 0.16 mM after 48 hrs by spectrophotometer using BrdU labeling; type: functional; settings: read-out: GI
[21] = Cytotoxicity against human HSF cells assessed as growth inhibition at 0.32 mM after 48 hrs by spectrophotometer using BrdU labeling; type: cell-based; settings: read-out: GI
[22] = Cytotoxicity against human HSF cells assessed as growth inhibition at 0.16 mM after 24 hrs by spectrophotometer using BrdU labeling; type: cell-based; settings: read-out: GI
[23] = tested on: A549; assay: Cytotoxicity against human A549 cells assessed as growth inhibition at 0.16 mM after 24 hrs by spectrophotometer using BrdU labeling; type: functional; settings: A549, 24 h, read-out: GI
[24] = tested on: T47D; assay: Cytotoxicity against human T47D cells assessed as growth inhibition at 0.32 mM after 24 hrs by spectrophotometer using BrdU labeling; type: functional; settings: read-out: GI; how it was run: as §1
[25] = tested on: A549; assay: Cytotoxicity against human A549 cells assessed as growth inhibition at 0.16 mM after 72 hrs by spectrophotometer using BrdU labeling; type: functional; settings: A549, 72 h, read-out: GI
[26] = Cytotoxicity against human HSF cells assessed as growth inhibition at 0.03 mM after 72 hrs by spectrophotometer using BrdU labeling; type: cell-based; settings: read-out: GI
[27] = tested on: T47D; assay: Cytotoxicity against human T47D cells assessed as growth inhibition at 0.03 mM after 48 hrs by spectrophotometer using BrdU labeling; type: functional; settings: read-out: GI

Molecule `CCSc1n[nH]c(/C=C\C(=O)Nc2ccccc2Cl)n1` has an inhibition of growth at 320 µM [1] of 10%, an inhibition of growth at 30 µM [2] of 0% and an inhibition at 72 h, 320 µM [3] of 75%. For the same molecule, the inhibition of growth at 30 µM [4] was 25%, the inhibition at 24 h, 320 µM [5] was 25% and the inhibition of growth at 30 µM [6] was 25%. The inhibition of growth at 160 µM [7] was 50%, the inhibition at 48 h, 30 µM [8] was 0% and the inhibition of growth at 30 µM [9] was 25%. The inhibition of growth at 30 µM [10] was 5%, the inhibition at 48 h, 160 µM [11] was 0% and the inhibition of growth at 320 µM [12] was 75%. It also gave an inhibition at 24 h, 30 µM [13] of 0%, an inhibition of growth at 160 µM [14] of 50% and an inhibition of growth at 320 µM [15] of 50%. It also gave an inhibition of growth at 320 µM [16] of 90%, an inhibition of growth at 320 µM [17] of 50% and an inhibition at 72 h, 160 µM [18] of 0%. For the same molecule, the inhibition of growth at 160 µM [19] was 0%, the inhibition of growth at 160 µM [20] was 10% and the inhibition at 48 h, 320 µM [21] was 50%. For the same molecule, the inhibition at 24 h, 160 µM [22] was 0%, the inhibition of growth at 160 µM [23] was 50% and the inhibition of growth at 320 µM [24] was 0%. For the same molecule, the inhibition of growth at 160 µM [25] was 50%, the inhibition at 72 h, 30 µM [26] was 5% and the inhibition of growth at 30 µM [27] was 0%.

Source: ChEMBL document CHEMBL1153775, “Synthesis, structure elucidation and antitumour activity of N-substituted amides of 3-(3-ethylthio-1,2,4-triazol-5-yl)propenoic acid” (Eur J Med Chem, 2009)
